Test results published in ChEMBL document CHEMBL3124926, “Identification of highly efficacious glucocorticoid receptor agonists with a potential for reduced clinical bone side effects” (J Med Chem, 2014).
≈ marks a conversion by molar mass, not a printed value.

Columns and labels:
[1] = Aqueous solubility of the compound in buffer at pH 7; format: physicochemical
Mus musculus [2] = test: Toxicity in collagen-induced B10.RIII mouse arthritis model assessed as change in insulin level at 100 mg/kg, po qd for 35 days relative to 1% methylcellulose-treated control; format: organism-based; design: dose 100 mg/kg, route oral; conditions: in vivo, 840 h
How it was run: (§1)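 Female B10.RIII mice were immunized at 12–15 weeks with porcine type II collagen emulsified in complete Freund's adjuvant (100 μg intradermal, tail base). Animals were enrolled at first arthritis signs, 10 per group, and dosed orally once daily for five weeks in 1% methylcellulose. Paws were scored 1–4 each (max 16), with AUC taken. Serum was collected at day 35. Femur cortical thickness was measured by microCT in non-immunized, age-matched mice given the same dosing.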

Mus musculus [3] = test: Toxicity in collagen-induced B10.RIII mouse arthritis model assessed as change in free fatty acid level at 100 mg/kg, po qd for 35 days relative to 1% methylcellulose-treated control; format: organism-based; design: dose 100 mg/kg, route oral; conditions: in vivo, 840 h; how it was run: as §1
Mus musculus [4] = test: Toxicity in collagen-induced B10.RIII mouse arthritis model assessed as change in triglyceride level at 100 mg/kg, po qd for 35 days relative to 1% methylcellulose-treated control; format: organism-based; design: dose 100 mg/kg, route oral; conditions: in vivo, 840 h; how it was run: as §1
Mus musculus [5] = test: Toxicity in collagen-induced B10.RIII mouse arthritis model assessed as change in body fat at 100 mg/kg, po qd for 35 days relative to 1% methylcellulose-treated control; format: organism-based; design: dose 100 mg/kg, route oral; conditions: in vivo, 840 h; how it was run: as §1
Mus musculus [6] = test: Toxicity in collagen-induced B10.RIII mouse arthritis model assessed as change in AUC at 100 mg/kg, po qd for 35 days relative to 1% methylcellulose-treated control; format: organism-based; design: dose 100 mg/kg, route oral; conditions: in vivo, 840 h; how it was run: as §1
Mus musculus [7] = test: Antiinflammatory activity in po dosed Balb/c mouse assessed as inhibition of LPS-induced TNFalpha production administered 60 mins prior to LPS challenge measured after 1 hr by […]; format: functional
[8] = Half life in rat at 5 mg/kg, iv and 30 mg/kg, po; format: ADME, organism-based; conditions: in vivo
How it was run: (§2)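 Rat PK: 5 mg/kg iv in 80/20 PEG/water and 30 mg/kg po in 80/18/2 PEG/water/Tween.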

[9] = Volume of distribution at steady state in rat at 5 mg/kg, iv and 30 mg/kg, po; format: ADME, organism-based; conditions: in vivo, read-out: Vdss
How it was run: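 Rat pharmacokinetics: single intravenous dose of 5 mg/kg in 80/20 PEG/water, plus a separate oral dose of 30 mg/kg in 80/18/2 PEG/water/Tween. Steady-state volume of distribution is from the iv arm; clearance, half-life and oral bioavailability come from the same study.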

Rattus norvegicus [10] = test: Clearance in rat at 5 mg/kg, iv and 30 mg/kg, po; format: ADME, organism-based; conditions: in vivo; how it was run: as §2
Mus musculus [11] = test: Toxicity in nonimmunized, nondiseased mouse assessed as change in femur cortical thickness at 100 mg/kg, po qd for 35 days relative to 1% methylcellulose-treated control; conditions: in vivo, 840 h
Mus musculus [12] = test: Toxicity in collagen-induced B10.RIII mouse arthritis model assessed as change in femur cortical thickness at 100 mg/kg, po qd for 35 days relative to 30% cremophor-treated control; format: organism-based; design: dose 100 mg/kg, route oral; conditions: in vivo, 840 h
How it was run: (§3)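 Female B10.RIII mice were immunized with porcine type II collagen in complete Freund's adjuvant, enrolled at arthritis onset (10/group), and dosed orally once daily for five weeks in 30% cremophor vehicle. Four paws were scored 1–4 (max 16), as AUC. Serum biomarkers were taken at day 35. Femur cortical thickness was measured by microCT in non-immunized, age-matched mice dosed identically.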

Mus musculus [13] = test: Toxicity in collagen-induced B10.RIII mouse arthritis model assessed as change in insulin level at 100 mg/kg, po qd for 35 days relative to 30% cremophor-treated control; format: organism-based; design: dose 100 mg/kg, route oral; conditions: in vivo, 840 h; how it was run: as §3
Mus musculus [14] = test: Toxicity in collagen-induced B10.RIII mouse arthritis model assessed as change in free fatty acid level at 100 mg/kg, po qd for 35 days relative to 30% cremophor-treated control; format: organism-based; design: dose 100 mg/kg, route oral; conditions: in vivo, 840 h; how it was run: as §3
Mus musculus [15] = test: Toxicity in collagen-induced B10.RIII mouse arthritis model assessed as change in body fat at 100 mg/kg, po qd for 35 days relative to 30% cremophor-treated control; format: organism-based; design: dose 100 mg/kg, route oral; conditions: in vivo, 840 h; how it was run: as §3
Mus musculus [16] = test: Toxicity in collagen-induced B10.RIII mouse arthritis model assessed as change in AUC at 100 mg/kg, po qd for 35 days relative to 30% cremophor-treated control; format: organism-based; design: dose 100 mg/kg, route oral; conditions: in vivo, 840 h; how it was run: as §3
[17] = Half life in rat at 2 mg/kg, iv and 30 mg/kg, po; format: ADME, organism-based; conditions: in vivo
How it was run: (§4)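 Rat PK: 2 mg/kg iv in 80/20 PEG/water and 30 mg/kg po in 80/18/2 PEG/water/Tween.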

Rattus norvegicus [18] = test: Clearance in rat at 2 mg/kg, iv and 30 mg/kg, po; format: ADME, organism-based; conditions: in vivo; how it was run: as §4
[19] = Volume of distribution at steady state in rat at 2 mg/kg, iv and 30 mg/kg, po; format: ADME, organism-based; conditions: in vivo, read-out: Vdss; how it was run: as §4

Structure (SMILES): Cc1ccc(F)cc1C(C)(C)CC(O)(Cc1cc2nnccc2[nH]1)C(F)(F)F (racemic)
- solubility [1]: 2 µg/mL (≈ 5.06 µM)

Structure (SMILES): Cc1ccc(F)cc1C(C)(C)C[C@@](O)(Cc1cc2ncncc2[nH]1)C(F)(F)F
- Activity (Mus musculus [2]): 17%
- Activity (Mus musculus [3]): 14%
- Activity (Mus musculus [4]): -14%
- Activity (Mus musculus [5]): 32%
- Activity (Mus musculus [6]): -57%
- ED50 (Mus musculus [7]): 1 mg/kg
- half-life [8]: 36 min
- Vd [9]: 2.1 L/kg
- CL (Rattus norvegicus [10]): 61%
- Activity (Mus musculus [11]): -6%

Structure (SMILES): Cc1ccc(F)cc1C(C)(C)C[C@@](O)(Cc1cc2nnccc2[nH]1)C(F)(F)F
- Activity (Mus musculus [12]): -8%
- Activity (Mus musculus [13]): -36%
- Activity (Mus musculus [14]): -2%
- Activity (Mus musculus [15]): 8%
- Activity (Mus musculus [16]): -53%
- ED50 (Mus musculus [7]): 3 mg/kg
- half-life [17]: 30 min
- CL (Rattus norvegicus [18]): > 100%
- Vd [19]: 3.7 L/kg

Structure (SMILES): Cc1ccc(F)cc1C(C)(C)CC(O)(Cc1cc2ncncc2[nH]1)C(F)(F)F (racemic)
- solubility [1]: 11 µg/mL (≈ 27.8 µM)
